Results of several laboratories.
Each line is one published result; the experiments were not run side by side.
Target: Cyclin-dependent kinase-like 5 (CDKL5, Homo sapiens, UniProt O76039)
Residues used in one study (O76039 1-960): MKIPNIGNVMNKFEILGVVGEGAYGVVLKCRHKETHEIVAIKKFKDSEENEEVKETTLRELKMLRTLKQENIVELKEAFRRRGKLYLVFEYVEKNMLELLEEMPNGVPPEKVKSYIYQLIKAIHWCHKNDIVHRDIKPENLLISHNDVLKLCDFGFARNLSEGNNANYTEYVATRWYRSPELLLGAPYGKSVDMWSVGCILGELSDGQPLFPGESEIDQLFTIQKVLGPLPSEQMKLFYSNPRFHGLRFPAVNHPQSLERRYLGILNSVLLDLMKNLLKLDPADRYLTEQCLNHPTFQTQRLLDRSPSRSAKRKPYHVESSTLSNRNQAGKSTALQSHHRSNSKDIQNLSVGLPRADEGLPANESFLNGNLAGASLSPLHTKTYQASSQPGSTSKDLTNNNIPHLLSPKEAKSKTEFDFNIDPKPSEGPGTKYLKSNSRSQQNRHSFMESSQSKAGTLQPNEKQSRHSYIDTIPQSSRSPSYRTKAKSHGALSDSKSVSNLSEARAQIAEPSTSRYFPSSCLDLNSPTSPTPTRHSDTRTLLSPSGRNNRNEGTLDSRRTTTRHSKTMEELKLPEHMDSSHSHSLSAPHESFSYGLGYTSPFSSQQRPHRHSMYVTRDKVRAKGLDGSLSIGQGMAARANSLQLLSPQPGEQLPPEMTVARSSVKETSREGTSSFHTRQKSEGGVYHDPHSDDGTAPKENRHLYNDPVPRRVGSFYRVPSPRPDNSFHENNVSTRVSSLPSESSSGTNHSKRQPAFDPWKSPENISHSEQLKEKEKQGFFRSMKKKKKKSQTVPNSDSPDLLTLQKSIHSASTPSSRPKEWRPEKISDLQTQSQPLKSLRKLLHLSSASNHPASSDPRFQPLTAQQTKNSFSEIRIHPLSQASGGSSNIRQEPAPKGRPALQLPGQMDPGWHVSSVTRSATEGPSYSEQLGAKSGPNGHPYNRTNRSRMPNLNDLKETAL

Compound	test	conditions	remaining binding [%]
CNC(=O)[C@@H]1CC[C@@H](n2c(-c3ccc4cnccc4c3)nc3ccc(C(=O)NCc4cccc(C(N)=O)c4)cc32)C1	binding, competition with immobilised ligand	1 µM	100
CCCCN(CCCC)C(=O)CN1C[C@H](c2cc(OC)c3c(c2)OCO3)[C@@H](C(=O)O)[C@@H]1CC(C)(C)CCC	cell-free assay, competition with immobilised ligand	1 µM	71.4
Cc1cnc(Nc2ccc(C(=O)N3CCC(N4CCCC4)CC3)cc2)nc1-c1cc2ccccc2s1	binding, competition with immobilised ligand	1 µM	69
Cc1nccc(COC(=O)N2C[C@@H]3[C@@H](CNC(=O)c4ccc5[nH]nnc5c4)[C@@H]3C2)n1	cell-free assay, competition with immobilised ligand	1 µM	87
CC1CCCN1c1nccc(-c2cnn3ncccc23)n1 (stereo not drawn)	binding	1 µM	100
COc1ncc2cc3ccccc3nc2c1C#N	binding, competition with immobilised ligand	5 µM	90
CN(c1nccc(-c2cnn3ncccc23)n1)C1CC1	binding	1 µM	100
C[C@@H](c1ccc(-n2cnc3c(N)ncnc32)cc1)N1CCc2nn(C)c(Cc3ccccc3)c2C1=O	binding, competition with immobilised ligand	0.1 µM	71
C[C@H](c1ccc(F)cc1)N(Cc1cccc(C(=O)O)c1)C(=O)c1cnc2ccccc2c1	binding, competition with immobilised ligand	1 µM	100
O=C(Nc1c[nH]nc1C(=O)NC1CCNCC1)c1cc(F)cc(F)c1	binding, competition with immobilised ligand	1 µM	0.2
O=C(c1ccc(Nc2nccc(-c3cc4ccccc4s3)n2)cc1)N1CCC(N2CCCC2)CC1	binding, competition with immobilised ligand	1 µM	91
Cc1cnn2ncc(-c3ccnc(N(C)C)n3)c2c1	binding	1 µM	86
COc1cnc(Nc2cccc(S(N)(=O)=O)c2)nc1N1CCN(c2ccccc2)CC1	binding, competition with immobilised ligand	1 µM	72
C[C@@H]1CCN(c2nccc(-c3cnn4ncccc34)n2)C1	binding	1 µM	86
O=C(NS(=O)(=O)c1ccc(NCC2CCOCC2)c([N+](=O)[O-])c1)c1ccc(N2CCN(Cc3ccc(C(F)(F)F)cc3-c3ccc(Cl)cc3)CC2)cc1Oc1cnc2[nH]ccc2c1	cell-free assay, competition with immobilised ligand	1 µM	74
CN(C)c1nccc(-c2cnc3ncccn23)n1	binding	1 µM	88
C[C@@H](c1cccc(C#N)c1)n1cc(Cl)cc(C(N)=O)c1=N	binding, competition with immobilised ligand	1 µM	89
O=C(NCCCN1CCOCC1)c1ccc(Nc2nccc(-c3cc4ccccc4s3)n2)cc1	binding, competition with immobilised ligand	1 µM	40
N[C@H]1CCN(c2nccc(-c3cnn4ncccc34)n2)C1	binding	1 µM	100
CCS(=O)(=O)c1cc2cc(C[C@](O)(CC(C)(C)c3ccc(F)cc3C(N)=O)C(F)(F)F)[nH]c2cn1	cell-free assay, competition with immobilised ligand	1 µM	100
C=CC(=O)N1CCC(C(=O)NCC(=O)N2CCN(c3nc(-c4cnc(N)nc4C(F)F)nc(N4CCOCC4)n3)CC2)CC1	binding, competition with immobilised ligand	1 µM	100
